From ChEMBL document CHEMBL4266040, “Structure-Based Engineering of Irreversible Inhibitors against Histone Lysine Demethylase KDM5A” (J Med Chem, 2018)
Activity calls are given as the source filed them. The rule behind the calls is not given here.

Key:
[1] = Effective permeability of the compound at pH 7.4 by PAMPA; type: ADME; details: read-out: Peff
Method in brief: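 PAMPA with a lipid/dodecane artificial membrane and pH 7.4 buffer in donor and acceptor wells. Compounds diluted from 10 mM DMSO stock to 0.05 mM final, 0.5% DMSO. Donor stirred during a 30 min permeation at room temperature. Donor and acceptor concentrations read by UV. Permeability given in 10−6 cm s−1: >100 high, 10–100 moderate, <10 low.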

[2] = test system: BT-474; experiment: Cytotoxicity against human BT474 cells assessed as reduction in cell viability at >5 uM after 24 hrs by celltiter glo assay; type: functional, cell-based
Method in brief: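 BT474 cells treated with compound; viability read by CellTiter-Glo luminescence 24 h after treatment.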

[3] = test system: BT-474; experiment: Growth inhibition of human BT474 cells at 0.11 to 3.5 uM after 12 days by IncuCyte live cell imaging method; type: functional, cell-based
Method in brief: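 BT474 cells grown with compound; percent confluence tracked by IncuCyte live-cell imaging every 4 h over 300 h.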

[4] = test system: MCF7; experiment: Cytotoxicity against human MCF7 cells assessed as cell killing at 5 to 10 uM after 24 hrs by bright-field microscopy; type: functional, cell-based
[5] = test system: MDA-MB-231; experiment: Cytotoxicity against human MDA-MB-231 cells assessed as cell killing at 5 to 10 uM after 24 hrs by bright-field microscopy; type: functional, cell-based
[6] = test system: HEK-293T; experiment: Cytotoxicity against HEK293T cells assessed as cell killing at 5 to 10 uM after 24 hrs by bright-field microscopy; type: cell-based; details: human
[7] = test system: MCF7; experiment: Inhibition of KDM5 human MCF7 cells assessed as up-regulation of STING protein expression at 1 to 5 uM after 48 hrs by Western blot analysis relative to control; type: cell-based
Method in brief: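 MCF7 cells treated with compound or 0.1% DMSO for 30 or 48 h; total cell lysates analysed by Western blot with specific antibodies.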

[8] = test system: MCF7; experiment: Inhibition of KDM5 human MCF7 cells assessed as up-regulation of STING mRNA expression at 1 to 5 uM after 48 hrs by RT-qPCR assay relative to control; type: cell-based
Method in brief: (§1)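 MCF7 cells treated with compound or DMSO for 48 h; target mRNA quantified by real-time RT-PCR; biological triplicates.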

[9] = test system: MCF7; experiment: Inhibition of KDM5 human MCF7 cells assessed as up-regulation of MT1F mRNA expression at 1 to 5 uM after 48 hrs by RT-qPCR assay relative to control; type: cell-based; method in brief: as §1
[10] = test system: MCF7; experiment: Inhibition of KDM5 human MCF7 cells assessed as up-regulation of MT1H mRNA expression at 1 to 5 uM after 48 hrs by RT-qPCR assay relative to control; type: cell-based; method in brief: as §1
[11] = Metabolic stability in human BT474 cell culture media assessed as parent compound remaining at 10 uM after 24 hrs by LC-MS/MS analysis; type: physicochemical; details: read-out: Stability
[12] = Drug uptake in human BT474 cells at 2.5 uM after 24 hrs by LC-MS/MS analysis; type: ADME, cell-based; details: bt-474, 24 h
Method in brief: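 Compound incubated with BT474 cells for 24 h; cells lysed and compound level in the extract determined.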

[13] = target: T1, Lysine-specific demethylase 5A (Homo sapiens, UniProt P29375); experiment: Inhibition of KDM5A in human BT474 cells assessed as effect on H3K4me3 methylation levels up to 5 uM after 48 hrs by immunocytochemistry
[14] = target: T2, Lysine-specific demethylase 4A (Homo sapiens, UniProt O75164); experiment: Irreversible inhibition of recombinant KDM4A (1 to 350 residues) (unknown origin) expressed in Escherichia coli using H3 (1 to 21 residues) K9me3 as substrate preincubated for 10 mins followed by substrate/alphaKG/(NH4)2Fe(SO4)2 addition measured after 1 hr by alphaLISA assay
T2 sequence (O75164 whole entry): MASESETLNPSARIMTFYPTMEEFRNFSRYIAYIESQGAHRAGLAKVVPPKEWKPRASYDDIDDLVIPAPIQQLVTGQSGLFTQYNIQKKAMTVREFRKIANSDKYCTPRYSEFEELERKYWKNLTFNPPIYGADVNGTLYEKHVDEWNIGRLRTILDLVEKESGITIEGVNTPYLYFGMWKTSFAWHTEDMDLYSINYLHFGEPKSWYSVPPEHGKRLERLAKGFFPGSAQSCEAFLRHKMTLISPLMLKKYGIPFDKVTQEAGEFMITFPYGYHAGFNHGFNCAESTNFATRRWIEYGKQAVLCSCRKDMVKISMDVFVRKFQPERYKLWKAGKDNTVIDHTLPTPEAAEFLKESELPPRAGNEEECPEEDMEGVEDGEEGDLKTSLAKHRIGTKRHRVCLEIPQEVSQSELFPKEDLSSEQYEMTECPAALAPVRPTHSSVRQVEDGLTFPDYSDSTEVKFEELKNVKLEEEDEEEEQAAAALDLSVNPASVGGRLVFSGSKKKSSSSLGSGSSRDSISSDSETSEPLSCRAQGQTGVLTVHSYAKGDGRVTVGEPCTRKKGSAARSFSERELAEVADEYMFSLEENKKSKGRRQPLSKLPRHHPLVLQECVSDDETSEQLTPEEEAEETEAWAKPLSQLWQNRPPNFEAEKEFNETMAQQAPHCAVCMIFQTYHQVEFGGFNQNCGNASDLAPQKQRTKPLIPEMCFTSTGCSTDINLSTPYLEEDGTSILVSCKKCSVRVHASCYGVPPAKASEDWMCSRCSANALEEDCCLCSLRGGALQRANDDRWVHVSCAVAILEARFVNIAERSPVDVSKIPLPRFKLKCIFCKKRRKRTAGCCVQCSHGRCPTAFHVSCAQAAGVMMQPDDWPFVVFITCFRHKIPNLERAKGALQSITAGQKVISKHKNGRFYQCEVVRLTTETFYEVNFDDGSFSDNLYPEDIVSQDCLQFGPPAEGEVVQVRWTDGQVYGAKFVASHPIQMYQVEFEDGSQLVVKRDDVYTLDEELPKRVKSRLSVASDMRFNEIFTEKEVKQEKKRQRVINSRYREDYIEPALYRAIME
Method in brief: (§2)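 AlphaLISA using antibody to H3K4 (KDM5B) or H3K9 (KDM4A) methylation to detect demethylation of enzyme-specific histone peptides. Both enzymes are recombinant catalytic domains from E. coli, tested at the same enzyme concentration.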

[15] = species on record: Homo sapiens; experiment: Selectivity ratio of IC50 for recombinant KDM4A (1 to 350 residues) (unknown origin) to IC50 for recombinant KDM5B ARID/PhD1 domain deletion (1 to 755 residues) (unknown origin); method in brief: as §2
[16] = target: T1, Lysine-specific demethylase 5A; experiment: Irreversible inhibition of KDM5A ARID/PhD1 domain deletion mutant (1 to 739 residues) (unknown origin) using 10 uM alpha-KG by succinate-glo demethylase assay
Method in brief: (§3)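 KDM5A(1−739)ΔAP (0.8 μM) preincubated 20 min with 2-fold serial dilutions of compound. Reaction started with αKG (10, 100 or 1000 μM) and H3(1−24)K4me3 (60 μM), 10 μM (NH4)2Fe(SO4)2, 100 μM ascorbate, 50 mM HEPES pH 8.0, 5% DMSO. Run 10 min at ambient temperature, n = 3; succinate read by Succinate-Glo luminescence.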

[17] = target: T1, Lysine-specific demethylase 5A; experiment: Irreversible inhibition of KDM5A ARID/PhD1 domain deletion mutant (1 to 739 residues) (unknown origin) using 100 uM alpha-KG by succinate-glo demethylase assay; method in brief: as §3
[18] = target: T1, Lysine-specific demethylase 5A; experiment: Irreversible inhibition of KDM5A ARID/PhD1 domain deletion mutant (1 to 739 residues) (unknown origin) using 1000 uM alpha-KG by succinate-glo demethylase assay; method in brief: as §3
[19] = target: T1, Lysine-specific demethylase 5A; experiment: Irreversible inhibition of 0.4 uM KDM5A ARID/PhD1 domain deletion mutant (1 to 739 residues) (unknown origin) using 100 uM alpha-KG by succinate-glo demethylase assay
Method in brief: (§4)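 Succinate-Glo run with KDM5A(1−739)ΔAP at varied enzyme concentration and 100 μM αKG. H3(1−24)K4me3 60 μM, Fe(II) 10 μM, ascorbate 100 μM, HEPES pH 8.0, 5% DMSO.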

[20] = target: T1, Lysine-specific demethylase 5A; experiment: Irreversible inhibition of 0.8 uM KDM5A ARID/PhD1 domain deletion mutant (1 to 739 residues) (unknown origin) using 100 uM alpha-KG by succinate-glo demethylase assay; method in brief: as §4
[21] = target: T1, Lysine-specific demethylase 5A; experiment: Irreversible inhibition of 1.6 uM KDM5A ARID/PhD1 domain deletion mutant (1 to 739 residues) (unknown origin) using 100 uM alpha-KG by succinate-glo demethylase assay; method in brief: as §4
[22] = target: T1, Lysine-specific demethylase 5A; experiment: Irreversible inhibition of KDM5A ARID/PhD1 domain deletion mutant (1 to 739 residues) (unknown origin) using alpha-KG measured immediately by succinate-glo demethylase assay
Method in brief: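 Compound and KDM5A(1−739)ΔAP either without preincubation or preincubated 20 min before αKG addition; activity read by Succinate-Glo.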

[23] = target: T1, Lysine-specific demethylase 5A; experiment: Irreversible inhibition of KDM5A ARID/PhD1 domain deletion mutant (1 to 739 residues) (unknown origin) using alpha-KG by succinate-glo demethylase assay; method in brief: as §3
[24] = target: T1, Lysine-specific demethylase 5A; experiment: Irreversible inhibition of KDM5A ARID/PhD1 domain deletion mutant (1 to 739 residues) (unknown origin) using alpha-KG as substrate by succinate-glo demethylase assay; details: TDE = time-dependent effect; method in brief: as §3
[25] = target: T1, Lysine-specific demethylase 5A; experiment: Irreversible inhibition of KDM5A ARID/PhD1 domain deletion mutant (1 to 739 residues) (unknown origin)
Method in brief: (§5)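 KDM5A (0.8 μM) preincubated with five inhibitor concentrations (0.01–5 μM). At each time point, mixture added to H3 peptide (60 μM) and αKG (100 μM) and stopped after 7 min. Log % remaining activity plotted against preincubation time; negative slopes fitted by nonlinear regression against [I] to give kinact and KI.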

[26] = target: T1, Lysine-specific demethylase 5A; experiment: Irreversible inhibition of KDM5A ARID/PhD1 domain deletion mutant (1 to 739 residues) (unknown origin) assessed as Kinact to Ki ratio; method in brief: as §5
[27] = target: T1, Lysine-specific demethylase 5A; experiment: Irreversible inhibition of KDM5A ARID/PhD1 domain deletion mutant (1 to 739 residues) (unknown origin) at 100 uM using alpha-KG measured after 4 times of buffer exchange by succinate-glo demethylase assay
Method in brief: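 Enzyme–inhibitor complex preformed ([E] = 5 μM, initial [I] = 100 μM), then four buffer exchanges before Succinate-Glo activity measurement.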

[28] = target: T1, Lysine-specific demethylase 5A; experiment: Binding affinity to KDM5A ARID/PhD1 domain deletion mutant (1 to 588 residues) (unknown origin) assessed as covalent modification of enzyme at 0.5 mM after 30 mins by ESI-tandem-MS analysis
[29] = Drug level in human BT474 cell culture media treated with isopropyl 2-((3-Aminophenyl)(2-(piperidin-1-yl)-ethoxy)methyl)thieno[3,2-b]pyridine-7-carboxylate at 10 uM after 24 hrs by LC-MS/MS analysis; type: physicochemical

T1 sequence (P29375 whole entry, the tested form may be a part): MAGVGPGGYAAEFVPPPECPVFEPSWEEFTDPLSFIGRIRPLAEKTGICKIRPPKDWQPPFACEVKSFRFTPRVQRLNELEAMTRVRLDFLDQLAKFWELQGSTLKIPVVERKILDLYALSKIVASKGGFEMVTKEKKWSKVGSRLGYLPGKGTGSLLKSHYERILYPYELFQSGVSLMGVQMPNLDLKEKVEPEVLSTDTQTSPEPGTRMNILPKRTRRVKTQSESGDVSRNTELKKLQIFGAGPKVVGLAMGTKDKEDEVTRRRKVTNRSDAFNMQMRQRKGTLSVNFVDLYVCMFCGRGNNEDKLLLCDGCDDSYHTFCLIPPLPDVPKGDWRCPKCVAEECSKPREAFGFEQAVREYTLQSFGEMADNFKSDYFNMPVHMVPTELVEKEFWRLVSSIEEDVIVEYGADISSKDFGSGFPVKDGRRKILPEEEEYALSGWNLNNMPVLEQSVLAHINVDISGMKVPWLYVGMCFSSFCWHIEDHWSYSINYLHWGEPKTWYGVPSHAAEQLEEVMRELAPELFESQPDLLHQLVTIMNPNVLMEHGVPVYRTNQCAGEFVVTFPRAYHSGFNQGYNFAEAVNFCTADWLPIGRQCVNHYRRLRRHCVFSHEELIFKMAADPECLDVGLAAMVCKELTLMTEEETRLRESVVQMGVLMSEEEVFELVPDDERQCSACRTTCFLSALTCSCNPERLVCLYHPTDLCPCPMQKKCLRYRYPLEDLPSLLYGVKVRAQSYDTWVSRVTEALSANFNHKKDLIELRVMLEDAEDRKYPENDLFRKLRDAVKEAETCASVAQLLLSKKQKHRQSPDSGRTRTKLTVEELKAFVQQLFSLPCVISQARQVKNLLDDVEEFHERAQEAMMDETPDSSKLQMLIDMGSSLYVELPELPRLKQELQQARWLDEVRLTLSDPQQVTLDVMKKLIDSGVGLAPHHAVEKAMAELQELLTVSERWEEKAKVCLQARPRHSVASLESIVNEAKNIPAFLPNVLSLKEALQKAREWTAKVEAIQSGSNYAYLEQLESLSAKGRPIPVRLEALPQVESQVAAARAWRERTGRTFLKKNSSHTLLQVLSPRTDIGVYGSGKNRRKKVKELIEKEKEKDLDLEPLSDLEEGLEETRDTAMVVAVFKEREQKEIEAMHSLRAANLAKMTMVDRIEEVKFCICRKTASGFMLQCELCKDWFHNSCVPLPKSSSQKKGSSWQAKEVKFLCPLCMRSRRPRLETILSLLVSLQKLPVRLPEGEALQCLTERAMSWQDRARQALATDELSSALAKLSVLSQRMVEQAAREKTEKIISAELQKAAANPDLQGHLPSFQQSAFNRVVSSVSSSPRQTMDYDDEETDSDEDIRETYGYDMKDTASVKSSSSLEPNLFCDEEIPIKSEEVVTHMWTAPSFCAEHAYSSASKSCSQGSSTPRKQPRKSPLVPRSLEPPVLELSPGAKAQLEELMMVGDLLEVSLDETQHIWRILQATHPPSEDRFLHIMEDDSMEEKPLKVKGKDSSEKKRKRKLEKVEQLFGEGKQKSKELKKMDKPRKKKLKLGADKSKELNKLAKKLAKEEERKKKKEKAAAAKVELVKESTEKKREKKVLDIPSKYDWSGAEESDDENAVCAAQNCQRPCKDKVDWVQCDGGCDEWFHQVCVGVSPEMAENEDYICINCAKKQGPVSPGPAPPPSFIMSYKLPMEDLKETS

| Compound | Papp [1] [×10⁻⁶ cm/s] | remaining at 24 h, 10 µM [11] [%] | IC50 [14] [nM] | Ratio IC50 [15] | IC50 [16] [nM] | IC50 [17] [nM] | IC50 [18] [nM] | IC50 [22] [nM] | IC50 [23] [nM] | inhibition [27] | Activity [28] | other results |
| --- | --- | --- | --- | --- | --- | --- | --- | --- | --- | --- | --- | --- |
| CC(C)OC(=O)c1ccnc2cc(C(OCCN3CCCCC3)c3cccc(NC(=O)/C=C/CN(C)C)c3)sc12 (stereo not drawn) | 71.4 | 80 | – | – | – | – | – | – | – | – | – | Activity [2]: Active; growth inhibition (GI) [3]: inactive; Activity [4]: Active; Activity [5]: Active; Activity [6]: Toxic; fold change (FC) [7]: < 2; fold change (FC) [8]: < 2; fold change (FC) [9]: < 2; fold change (FC) [10]: < 2; Drug uptake [12]: Active; inhibition [13]: inactive |
| CN(C)C/C=C/C(=O)Nc1cccc(C(OCCN2CCCCC2)c2cc3nccc(C(=O)O)c3s2)c1 (stereo not drawn) | < 1 | 60 | 5300 | 24 | 100 | 110 | 180 | 110 | 1240 | Active | Active | IC50 [19]: 60 nM; IC50 [20]: 180 nM; IC50 [21]: 360 nM; inhibition [24]: Tde; Ki [25]: 410 nM; Kinact [25]: 0.198 min⁻¹; Ratio [26]: 8 ×10³ /M/s |
| Nc1cccc(C(OCCN2CCCCC2)c2cc3nccc(C(=O)O)c3s2)c1 (stereo not drawn) | 52.7 | 93 | 4200 | 8.6 | 700 | 5400 | > 100000 | 5500 | 4900 | inactive | inactive | Drug metabolism [29]: Metabolite_Detected |
